Screening data as filed in PubChem BioAssay.
Shown are actives, neighbours in structure and some others; about 1.4% of the full set was active somewhere.
CHT block = human CHT choline transport inhibition. actives 0.86% (n = 310,000). Q9GZV3. AID 488975. CHT-expressing cells, membrane potential dye, choline response; stronger effect = lower value. B-score at 10 µM;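 active = B-score over 3 SD under the library average, and starting fluorescence ratio not unusually high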;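 note: choline stimulus applied at its EC90 after an EC20 pre-addition; B-score computed on integrated fluorescence ratio after choline addition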
Target sequence (Q9GZV3 whole entry, looked up): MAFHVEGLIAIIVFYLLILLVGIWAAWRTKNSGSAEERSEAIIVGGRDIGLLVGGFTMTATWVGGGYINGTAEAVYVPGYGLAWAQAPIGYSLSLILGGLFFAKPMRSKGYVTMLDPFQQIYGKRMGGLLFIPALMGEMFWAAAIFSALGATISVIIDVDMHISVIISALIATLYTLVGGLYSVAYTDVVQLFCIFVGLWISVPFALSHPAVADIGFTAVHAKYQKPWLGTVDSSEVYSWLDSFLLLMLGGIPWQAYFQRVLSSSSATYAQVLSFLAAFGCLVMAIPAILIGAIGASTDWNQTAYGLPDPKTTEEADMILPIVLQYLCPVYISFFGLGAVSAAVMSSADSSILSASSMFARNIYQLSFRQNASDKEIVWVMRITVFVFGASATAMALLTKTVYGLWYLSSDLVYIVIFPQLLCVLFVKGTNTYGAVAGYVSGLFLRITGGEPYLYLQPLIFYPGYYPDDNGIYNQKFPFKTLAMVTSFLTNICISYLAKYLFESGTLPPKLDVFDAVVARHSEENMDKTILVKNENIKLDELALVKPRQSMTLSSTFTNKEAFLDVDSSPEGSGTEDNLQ
ABCB6 inh MLPCN = blocks the human ABCB6 transporter | Q9NP58 | K562-ABCB6 porphyrin accumulation, flow cytometry, 1 h; stronger effect = lower value | fluorescence ratio to DMSO, % at 10 µM | actives 0.19% (n = 360,000);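 active = fluorescence ratio to DMSO below 75%, the collection mean minus 3 SD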;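 note: signal is porphyrin accumulated inside mitochondria; 100% equals median channel fluorescence of DMSO control wells; lower ratio means ABCB6 inhibition with less porphyrin fluorescence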
TNAP inh noacc = inhibitors of human TNAP without phosphate acceptor. purified TNAP, CDP-star luminescence, 30 min. inhibition, % at 20 µM. actives 0.26% (n = 200,000). AID 1012;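 active = tissue-nonspecific alkaline phosphatase inhibition above about 50% at 20 µM in the single-dose screen, limit read from the data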;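 note: 0% = DMSO negative control and 100% = EDTA positive control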
CHT allo act = allosterically activates the human high affinity choline transporter; Q9GZV3; CHT-expressing cells, membrane potential dye, choline EC20; stronger effect = higher value; LV-AA mutant CHT in HEK293 cells; B-score at 10 µM; actives 0.49% (n = 310,000); AID 488977;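 active = initial fluorescence not abnormally high and integrated response B-score, plate-corrected, over 3 SD above library mean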
TNAP inh hiacc = inhibitors of human TNAP at high phosphate acceptor concentration; P05186; purified TNAP, CDP-star luminescence, 1 M DEA; inhibition, % at 20 µM; actives 0.03% (n = 200,000); AID 1135;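 active = over 50% inhibition of tissue-nonspecific alkaline phosphatase at 20 µM in the single-dose screen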;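 note: plate controls were DMSO wells for no effect and EDTA-quenched wells as full inhibition for full effect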
TNAP act hi DEA = TNAP (human) activation, high acceptor; P05186; purified TNAP, CDP-star luminescence, 1 M DEA, 30 min; stronger effect = higher value; 0 = EDTA background, 1 = DMSO-only activity; activation factor at 20 µM; 200,000 tested, under 10 active; AID 1136;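 active = activation factor at least 2 at 20 µM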
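Measured by: Luminescent substrate turnover signal | Test system: Human TNAP | Input: TNAP 1/800 final | Dosing: 20 µM single point | Schedule: 30 min, room temperature | Controls: EDTA wells as negative control, DMSO wells as positive control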
CHT inh conf = confirmation of human choline transporter CHT inhibitors. shares compounds with CHT block. CHT-expressing cells, choline membrane potential dye; LV-to-AA substituted CHT, HEK293 cells. CHT activity remaining % of control (stronger effect = lower value), % at 10 µM. actives 70% (n = 2,400);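 active = choline transporter activity left, mean of duplicates at 10 µM, below buffer-only control mean minus 3 SD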;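 note: depolarization triggered by choline at its EC90 following an EC20 pre-addition; 0% = hemicholinium-3 full block and 100% = buffer-only control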
HEK293 CHT ctr = counter-screen for CHT inhibitors: effect in parental HEK293 cells | membrane potential ratio readout (active if shifted either direction beyond buffer ±3SD; no single direction) at 10 µM | AID 493222 | shares compounds with CHT block | membrane potential dye, choline response; active = decrease or increase beyond buffer ±3SD | actives 4% (n = 2,400);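 note: parental cells lack the transporter so any hit is non-specific; ratio is peak minus trough fluorescence over baseline after EC90 choline challenge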
* = called active by the depositor; i = inactive; . = no result shown.

SMILES | CHT block | ABCB6 inh MLPCN | TNAP inh noacc | CHT allo act | TNAP inh hiacc | TNAP act hi DEA | CHT inh conf | HEK293 CHT ctr
CCOC(=O)CNC(=O)CSc1nc(C(C)C)nc2c1cnn2-c1ccccc1 | . | 100 | . | . | . | . | . | .
Cc1ccc(OCC(O)Cn2c(=N)n(Cc3ccccc3)c3ccccc32)cc1 (configuration not stated) | -9* | 95 | -23 | i | -10 | 1.1 | 51%* | i
COc1cc(OC)c2c(-c3ccccc3)cc(=O)oc2c1C(CCN1CCCCC1)c1ccc(N(C)C)cc1 (configuration not stated) | -5.9* | 99 | . | i | . | . | 29%* | i
CN(/N=C/c1ccc(O)cc1O)c1nc(-c2ccccc2)cc(-c2ccccc2)n1 | i | 93 | -10 | i | 4 | 1 | . | .
O=C1c2ccccc2C(=O)N1CCSc1nc2ccccc2c(=O)n1CCCN1CCOCC1 | i | 95 | -8 | i | 0 | 1 | . | .
NS(=O)(=O)c1ccc(CCNCc2ccccc2OCc2ccc(Cl)cc2)cc1 | -5.1* | 90 | . | i | . | . | 27%* | i
CSc1ccccc1C(=O)N(C)Cc1ccccc1 | i | 93 | -5 | i | -1 | 1 | . | .
COC(=O)CNC(c1ccccc1)c1cc(C)ccc1NC(=O)CNC(=O)OCc1ccccc1 (configuration not stated) | i | 94 | 0 | i | -4 | 1 | . | .
CC(C)(C)c1ccc(/C=N/NC(=S)Nc2cccnc2)cc1 | i | . | -6 | i | 6 | 0.9 | . | .
Cc1n[nH]c(=O)c2c(NC(=O)CSc3nc4ccccc4c(=O)n3C(C)C)oc(C)c12 | -10* | 99 | . | i | . | . | 48%* | i
Cc1cc(O)ccc1NS(=O)(=O)c1ccc2c3c(cccc13)C(=O)N2 | -6.5* | 99 | . | i | . | . | 57%* | i
COCCN(C(=O)CSc1nnc(-c2ccc(C)c(C)c2)o1)c1c(N)n(CC(C)C)c(=O)[nH]c1=O | -6.3* | 98 | . | i | . | . | 19%* | i
Cc1ccc(-c2cc(C(=O)NCCCn3ccnc3)c3cc(Br)ccc3n2)o1 | -9.2* | 100 | 9 | i | 2 | 1 | 24%* | i
Cc1cccc(NC(=O)NCc2ccc3c(c2)OCO3)c1C | -5.2* | 99 | -6 | i | 6 | 0.9 | i | i
CC(C)Nc1nc(Cl)nc(N(C#N)CN2C(=O)c3ccccc3C2=O)n1 | -6.9* | 103 | -12 | i | -8 | 1.1 | 40%* | i
CCC(=O)N1CCc2cc(Br)cc(S(=O)(=O)NCCCN(C)Cc3ccccc3)c21 | i | 89 | . | i | . | . | . | .
CC(C)Cn1c(SCC(=O)NC(=O)NC2CCCC2)nc2ccccc21 | i | 96 | -2 | i | -11 | 1.1 | . | .
COc1ccc(CN(C(=O)c2ccc3c(c2)OCCO3)C(C(=O)NC2CCCCC2)c2ccc3ncccc3c2)cc1 (configuration not stated) | -9.2* | 99 | -7 | i | -4 | 1 | 16%* | i
CC(=O)Nc1ccc(Oc2ncccn2)c(Cl)c1 | -5.6* | 107 | -14 | i | 0 | 1 | i | i
O=C(Nc1ccc(F)c(Cl)c1)c1cccnc1 | -6.1* | 103 | . | i | . | . | i | i
CCc1cccc(CC)c1NC(=O)c1cccc(NC(=O)c2ccccc2)c1 | -5.6* | 96 | -6 | i | -7 | 1.1 | 65%* | i
CCCCCOC(=O)C1=C(C)Nc2nnnn2C1c1ccccc1Cl (configuration not stated) | i | 94 | -10 | i | -3 | 1 | . | .
O=C(Nc1cc(S(=O)(=O)N2CCOCC2)ccc1O)c1ccc(NS(=O)(=O)c2ccc(Cl)s2)cc1 | i | 97 | -5 | i | 2 | 1 | . | .
c1ccc(-c2csc(NC3=NCCCCC3)n2)cc1 | -7.1* | 95 | -9 | i | -4 | 1 | i | i
CCN(C(=O)COC(=O)c1ccccc1NCCO)c1cccc2ccccc12 | i | 99 | . | i | . | . | . | .
SMILES | CHT block | ABCB6 inh MLPCN | TNAP inh noacc | CHT allo act | TNAP inh hiacc | TNAP act hi DEA | CHT inh conf | HEK293 CHT ctr
CCOCCn1c(CN2CCN(C)CC2)nc2c1c(=O)n(C)c(=O)n2C | i | 100 | . | i | . | . | . | .
CCc1n[nH]c2c1/C(=N/O)CCC2 | i | 94 | -6 | i | -4 | 1 | . | .
COc1ccc(NS(=O)(=O)c2ccc(NC(=O)c3ccccc3Br)cc2)nn1 | -8.5* | 94 | -10 | i | -6 | 1.1 | 19%* | i
Nc1ccc(N2CCCC2)c(S(=O)(=O)Nc2cccc(C(F)(F)F)c2)c1 | . | 136 | . | . | . | . | . | .
O=C(NNc1cc(Br)c(O)c(Br)c1)c1ccccc1 | -7.4* | 98 | 34 | i | 3 | 1 | 47%* | i
Cc1cc(N2CCOCC2)nc2ccc(NC(=O)CCC(=O)N3CCC(C)CC3)cc12 | i | 97 | -9 | i | -6 | 1.1 | . | .
COc1ccc(CCN(C)c2ncnc3sccc23)cc1OC | i | 100 | -11 | i | -4 | 1 | . | .
Cc1cc(Nc2cccc([N+](=O)[O-])c2)c2ccccc2n1 | i | 110 | 0 | i | 1 | 1 | . | .
Cc1noc(C)c1COC(=O)c1ccc(F)c(S(=O)(=O)N2CCCCC2)c1 | -5* | 99 | 6 | i | -2 | 1 | 69%* | i
COc1ccc(NC(=O)N2CCC(n3cnc4ccccc43)CC2)cc1 | -5.8* | 98 | -8 | i | -8 | 1.1 | 37%* | i
COc1ccc(C(=O)CSc2[nH]c(=O)cc(C(F)(F)F)c2C#N)cc1 | -14* | 98 | . | i | . | . | 45%* | i
COc1ccc(NC(=O)c2ccc(C)cc2)c[n+]1[O-] | i | 103 | . | i | . | . | . | .
Oc1c(Br)cc(Br)cc1C=NCc1ccccc1 | -9.8* | 101 | 16 | i | -4 | 1 | 42%* | i
COc1cc(NS(=O)(=O)c2ccc(NC(=O)c3ccc(Cl)cc3Cl)cc2)ncn1 | -9.3* | 98 | . | i | . | . | 27%* | i
